From ChEMBL document CHEMBL1151226, “New bioactive prenylflavonoids and dibenzocycloheptene derivative from roots of Dendrolobium lanceolatum” (J Nat Prod, 2004)
In brackets after ≈: the same amount, converted by molar mass. Activity calls are given as the source filed them. The calls are words filed in the database; no cut-off is given here.

What was measured:
Plasmodium falciparum [1] = test: Antiplasmodial activity against multidrug-resistant Plasmodium falciparum K1 at 20 ug/ml as [3H]hypoxanthine uptake; assay type: functional, organism-based
[2] = system: Mycobacterium tuberculosis; test: Antimycobacterial activity against Mycobacterium tuberculosis H37Ra by alamar blue assay; assay type: functional
How it was run: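 M. tuberculosis H37Ra tested in the Microplate Alamar Blue Assay (MABA). Isoniazid and kanamycin sulfate were the reference drugs.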

KB [3] = test: Cytotoxicity against human KB cells at 20 ug/ml; assay type: functional, cell-based
BC = test: Cytotoxicity against human BC cells at 20 ug/ml; assay type: functional, cell-based
NCI-H187 [4] = test: Cytotoxicity against human NCI-H187 cells at 20 ug/ml; assay type: functional, cell-based
Plasmodium falciparum [5] = test: Antiplasmodial activity against multidrug-resistant Plasmodium falciparum K1 as [3H]hypoxanthine uptake; assay type: functional, organism-based
How it was run: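 P. falciparum K1 (multidrug-resistant) maintained in culture by the Trager–Jensen method. Microculture radioisotope technique, with growth read as in vitro [3H]-hypoxanthine uptake by the parasites. IC50 is the concentration giving 50% reduction in parasite growth. Artemisinin was the reference standard.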

KB [6] = test: Cytotoxicity against human KB cells; assay type: functional, cell-based
How it was run: (§1)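 Human epidermoid carcinoma (KB) and human breast cancer (BC) cell lines assessed by a colorimetric cytotoxicity method following Skehan and co-workers. Ellipticine was the reference substance.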

[7] = Cytotoxicity against human BC cells; assay type: functional, cell-based; how it was run: as §1
NCI-H187 [8] = test: Cytotoxicity against human NCI-H187 cells; assay type: functional, cell-based
How it was run: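 Human small cell lung cancer NCI-H187 cell line, assayed by the colorimetric method of Skehan and co-workers. Ellipticine served as the reference substance.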

Compound | Activity (Plasmodium falciparum [1]) | MIC [2] [µg/mL] | Activity (KB [3]) | Activity (BC) | Activity (NCI-H187 [4]) | IC50 (Plasmodium falciparum [5]) [µg/mL] | IC50 (KB [6]) [µg/mL] | IC50 [7] [µg/mL] | IC50 (NCI-H187 [8]) [µg/mL]
COc1cc2c(cc1O)-c1cc(O)c(OC)c(OC)c1C=CC2 | inactive | 50 (≈ 159 µM) | inactive | inactive | inactive | – | – | – | –
C[C@@H]1CC[C@H]2[C@@H](C)C(=O)O[C@@H]3O[C@@]4(C)CC[C@@H]1[C@]32OO4 [ARTEMISININ] | – | – | – | – | – | 0.001 (≈ 0.00354 µM) | – | – | –
CC(C)=CCc1c([C@@H]2CC(=O)c3c(O)cc(O)c(CC=C(C)C)c3O2)cc2c(c1O)OC(C)(C)C=C2 | – | 6.3 (≈ 12.8 µM) | – | – | – | 2.6 (≈ 5.3 µM) | 1.2 (≈ 2.45 µM) | 1.7 (≈ 3.47 µM) | 0.6 (≈ 1.22 µM)
COc1cc2c(c(CC=C(C)C)c1O)O[C@H](c1ccc(O)c(O)c1CC=C(C)C)CC2 | – | 25 (≈ 58.9 µM) | inactive | inactive | inactive | 3.1 (≈ 7.3 µM) | – | – | –
NNC(=O)c1ccncc1 [ISONIAZID] | – | 0.04 (≈ 0.292 µM) | – | – | – | – | – | – | –
NC[C@H]1O[C@H](O[C@H]2[C@H](O)[C@@H](O[C@H]3O[C@H](CO)[C@@H](O)[C@H](N)[C@H]3O)[C@H](N)C[C@@H]2N)[C@H](O)[C@@H](O)[C@@H]1O.O=S(=O)(O)O [KANAMYCIN SULFATE] | – | 2 | – | – | – | – | – | – | –
CC1(C)C=Cc2c(ccc3c2O[C@H](c2ccc(O)cc2)CC3)O1 | inactive | 25 (≈ 81.1 µM) | inactive | inactive | inactive | – | – | – | –
Cc1c2ccncc2c(C)c2c1[nH]c1ccccc12 [ELLIPTECINE] | – | – | – | – | – | – | 0.4 (≈ 1.62 µM) | 0.4 (≈ 1.62 µM) | 0.4 (≈ 1.62 µM)
COc1ccc([C@@H]2CC(=O)c3c(O)cc(O)c(CC=C(C)C)c3O2)c(CC=C(C)C)c1O | – | 12.5 (≈ 28.5 µM) | inactive | inactive | – | 3.3 (≈ 7.53 µM) | – | – | 8.1 (≈ 18.5 µM)
